According to PubChem BioAssay:
Calls of active or inactive are those of the source.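 The calls were made as follows, unless noted: active = NADPH fluorescence slope more negative than the mean of all samples by about 3 SD, 99.7% confidence; inactive = the rest.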

Key:
[1] = inhibitors of TNFa-induced NFkB p65 translocation, primary screen, imaging, HUVEC, MLSMR starter and 10KST1 sets (AID 438;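 active = inhibition above 20% together with a positive visual image hit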;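 also: compound added about 3h40 before a 20 min TNFalpha stimulation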;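 as to inhibition: signal is the nuclear over cytoplasmic p65 intensity ratio per well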); details: HUVEC TNFa-induced p65 nuclear translocation; cell count: measured here: nuclei count (cytotoxicity indicator), at 2.08 µM; inhibition: at 2 µM, stronger effect = higher value, 0% TNFa-plus-vehicle, 100% no-TNFa wells
[2] = inhibitors of E-selectin induction by TNFa, primary screen, imaging, HUVEC, immunofluorescence, MLSMR starter and 10KST1 sets (AID 487;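 active = visually confirmed hit in the image check and inhibition above 20%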;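 as to inhibition: signal is fraction of cell area covered by stained E-selectin grains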;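 as to nuclei count: 100% = median nuclei count of all wells on the same plate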); details: HUVEC TNFalpha-induced E-selectin immunofluorescence imaging, at 2 µM; inhibition: stronger effect = higher value; nuclei count: measured here: cell number, toxicity
[3] = DUSP6 inhibitors restoring Erk phosphorylation by chemical complementation, primary imaging in DUSP6-transfected HeLa (AID 609;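 active = compounds giving at least 50% inhibition in the cell-based MKP-3 phosphatase rescue imaging test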;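 as to inhibition: phospho-Erk level distribution per well compared with pooled transfected vehicle control wells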); details: HeLa MKP-3 transfected, phospho-Erk imaging KS statistic, at 10 µM, cells stimulated with TPA for 15 min
[4] = target: Dual specificity protein phosphatase 6 (Homo sapiens) (UniProt Q16828); test: as above; details: HeLa MKP-3 transfected, phospho-Erk imaging KS statistic; at 10 µM; stronger effect = higher value; cells stimulated with TPA for 15 min
[5] = target: Voltage-gated potassium channel subunit beta-2 (Rattus norvegicus) (UniProt P62483); test: KvBeta enzyme negative modulators, primary screen, biochemical, NADPH fluorescence (AID 622;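 active = fluorescence slope higher than the sample average by over 3 SD, cut at about -0.22 in these data, passing the limit was not always enough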;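 also: slope of raw intensity against log time taken from 70 to 1610 s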); details: recombinant KvBeta, 4-cyanobenzaldehyde reduction, at 10 µM, stronger effect = higher value
[6] = target: Voltage-gated potassium channel subunit beta-2 (Rattus norvegicus) (UniProt P62483); test: KvBeta positive modulators, primary screen, biochemical, NADPH fluorescence (AID 623); details: Recombinant KvBeta, NADPH fluorescence decrease slope, 10 min; at 10 µM; stronger effect = lower value;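 also: fluorescence intensity change per second fitted from 20 to 320 s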
[7] = target: Muscarinic acetylcholine receptor M4 (Homo sapiens) (UniProt P08173); test: compounds altering M4/GIRK thallium flux, either direction, primary screen, M4 allosteric agonist project, cell-based, HEK293 M4/GIRK, BTC-AM (AID 625;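 active = fluorescence slope after compound addition differing from the mean of all tested samples at 99.7% confidence, mostly higher but some lower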;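 also: thallium influx through GIRK channels coupled to M4 in HEK293 cells with BTC-AM dye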); details: at 10 µM, actives lie on both sides
How it was run: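 System: HEK293 cells with M4 receptor and GIRK channels | Incubation: Cells overnight at 37 °C, BTC-AM loading 1 h, reads 2 min total | Technique: Kinetic BTC-AM fluorescence sampled at 1 Hz, 10 s pre-addition baseline | Measure: Post-addition slope, 15–24 s, of baseline-normalized fluorescence | Control set: Carbachol positive, DMSO negative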

[8] = inhibitors of larval lipid processing in zebrafish, primary screen, whole organism, PED6 fluorescence, gall bladder and intestine (AID 686;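 active = a full or partial loss of lipid-probe fluorescence in the fish gall bladder, intestine or both, judged by eye; inactive = no fluorescence loss, or compound toxic to the fish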;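 also: larvae 5 to 7 days old with five fish per well; signal comes from phospholipase A2 cleavage of quenched PED6 carried via bile; overnight exposure to compound and PED6 before scoring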); details: Zebrafish larvae PED6 lipid processing, fluorescence scoring; screened at 20 µM (by protocol)
How it was run: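 Test system – live zebrafish larvae aged 5-7 days, whole organism · Buffer or medium – E3 fish medium · Reagent – quenched phospholipase substrate PED6, 100 nM final, ingested by larvae · Doses – 20 µM single dose · Incubation – overnight compound and PED6 incubation · Technique – visual fluorescence microscopy scoring of gall bladder, gut · Read-out basis – visual per-well fluorescence inhibition score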

[9] = inhibitors of Chlamydomonas gravitaxis, primary screen, whole organism, Chlamydomonas reinhardtii, WT vs cilia-less mutant, absorbance, 96-well (AID 463189;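 active = inhibition at or above 50% relative to wild type and mutant plate controls; inactive = inhibition below 50%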;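 also: 0% = wild type cc124 cells in DMSO and 100% = ciliumless bld1 mutant cells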); details: OD600 absorbance, 2 days, at 10 µM, stronger effect = higher value
[10] = measured here: cell density z-score
[11] = measured here: nuclear c-Myc green intensity z-score
[12] = measured here: nuclear pErk red intensity z-score, stronger effect = higher value

Chain of Voltage-gated potassium channel subunit beta-2 (Rattus norvegicus) (P62483 whole entry, looked up): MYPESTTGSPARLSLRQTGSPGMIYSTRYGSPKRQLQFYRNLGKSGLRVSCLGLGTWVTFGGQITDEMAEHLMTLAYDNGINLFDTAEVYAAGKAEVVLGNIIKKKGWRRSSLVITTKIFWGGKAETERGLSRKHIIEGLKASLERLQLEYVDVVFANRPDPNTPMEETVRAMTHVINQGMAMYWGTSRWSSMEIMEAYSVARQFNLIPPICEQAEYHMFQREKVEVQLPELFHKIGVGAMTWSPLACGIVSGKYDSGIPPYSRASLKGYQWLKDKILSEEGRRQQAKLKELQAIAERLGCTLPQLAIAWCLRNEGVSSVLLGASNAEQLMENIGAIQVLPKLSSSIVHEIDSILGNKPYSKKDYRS
Chain of Muscarinic acetylcholine receptor M4 (Homo sapiens) (P08173 whole entry, looked up): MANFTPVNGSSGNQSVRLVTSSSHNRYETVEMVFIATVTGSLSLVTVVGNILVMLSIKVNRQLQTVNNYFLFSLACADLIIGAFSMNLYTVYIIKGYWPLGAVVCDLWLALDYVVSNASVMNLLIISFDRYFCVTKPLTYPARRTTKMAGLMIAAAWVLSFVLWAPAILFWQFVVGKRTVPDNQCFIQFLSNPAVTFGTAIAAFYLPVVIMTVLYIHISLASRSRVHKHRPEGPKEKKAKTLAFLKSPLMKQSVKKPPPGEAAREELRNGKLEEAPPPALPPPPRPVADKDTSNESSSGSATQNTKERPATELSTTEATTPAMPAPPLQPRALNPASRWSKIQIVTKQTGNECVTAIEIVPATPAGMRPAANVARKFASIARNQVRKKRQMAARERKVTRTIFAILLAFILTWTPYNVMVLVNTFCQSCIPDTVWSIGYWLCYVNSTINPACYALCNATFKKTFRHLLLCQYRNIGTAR
Chain of Dual specificity protein phosphatase 6 (Homo sapiens) (Q16828 whole entry, looked up): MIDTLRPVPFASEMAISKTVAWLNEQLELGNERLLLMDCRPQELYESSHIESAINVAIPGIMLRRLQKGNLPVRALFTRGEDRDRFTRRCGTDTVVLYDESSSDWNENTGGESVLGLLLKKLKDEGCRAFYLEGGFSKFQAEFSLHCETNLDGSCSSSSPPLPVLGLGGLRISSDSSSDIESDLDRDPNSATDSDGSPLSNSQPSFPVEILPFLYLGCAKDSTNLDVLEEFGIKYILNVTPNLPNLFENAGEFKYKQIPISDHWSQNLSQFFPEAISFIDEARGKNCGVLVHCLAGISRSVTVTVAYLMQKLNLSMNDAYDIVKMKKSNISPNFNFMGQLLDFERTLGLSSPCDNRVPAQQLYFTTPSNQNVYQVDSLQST

SMILES	cell count [1]	inhibition [1]	inhibition [2]	nuclei count [2] [%]	z-score [3, 10]	z-score [3, 11]	z-score [3, 12]	inhibition [4]	fluorescence slope [5]	NADPH fluorescence slope [6]	fluorescence slope [7]	outcome [8]	inhibition [9]
Cn1c(N2CCN(c3ccccn3)CC2)nc2c1c(=O)n(Cc1ccccc1Cl)c(=O)n2C	738	4.2% (inactive)	-56.1% (inactive)	177	-0.827	-0.0696	1.36	13.9% (inactive)	-0.465 (inactive)	-0.000144 (inactive)	0.00667 (inactive)	inactive	5.36% (inactive)
COc1cc(C(=O)Nc2ccc(O)cc2C(=O)O)ccc1OC(C)=O	645	3.6% (inactive)	31.5% (inactive)	95.3	-0.0173	0.715	-0.436	5.35% (inactive)	-0.547 (inactive)	-6.2e-05 (inactive)	0.00561 (inactive)	inactive	13.9% (inactive)
CCC(=O)Nc1cccc(-c2nnc(SCC(=O)NCc3ccco3)n2C)c1	615	-0.2% (inactive)	47.2% (inactive)	92.3	1.47	-0.507	-1.13	18.4% (inactive)	-0.51 (inactive)	-4e-05 (inactive)	0.00589 (inactive)	inactive	-16.4% (inactive)
COC(=O)/C=c1/s/c(=C(/C#N)C(=O)N2CCCCC2)n(-c2ccccc2)c1=O	585	-0.7% (inactive)	-20.5% (inactive)	90.8	-0.699	0.059	0.258	-5.81% (inactive)	-0.546 (inactive)	-1.7e-05 (inactive)	0.00519 (inactive)	inactive	15.4% (inactive)
CCC(=NC(CC)CO)C1=C(O)CC(C)(C)CC1=O (stereo unspecified)	686	-11.6% (inactive)	-103% (inactive)	171	0.537	-0.145	1.26	-13.3% (inactive)	-0.519 (inactive)	-8.5e-05 (inactive)	0.00583 (inactive)	inactive	-0.04% (inactive)
Clc1ccc(-n2ncc3c(NCc4ccccn4)ncnc32)cc1	537	-14.9% (inactive)	6.6% (inactive)	106	-1.8	2.08	-1.64	1.42% (inactive)	-0.374 (inactive)	5.6e-06 (inactive)	0.0062 (inactive)	inactive	0.96% (inactive)
CN(C)CCCN1C(=O)C(=O)/C(=C(/O)c2ccccc2)C1c1ccccn1 (stereo unspecified)	473	-8.2% (inactive)	-97.3% (inactive)	158	1.03	-1.2	0.352	1.04% (inactive)	-0.486 (inactive)	-6.1e-05 (inactive)	0.00459 (inactive)	inactive	10.1% (inactive)
O=C(NCc1ccccn1)c1ccc(=O)oc1	758	8.2% (inactive)	-1.5% (inactive)	151	0.015	0.178	-0.703	-3.95% (inactive)	-0.48 (inactive)	-4.4e-05 (inactive)	0.00585 (inactive)	inactive	17.3% (inactive)
COC(=O)CSCC(=O)Nc1cc2c(cc1C(C)=O)OCO2	333	-6.3% (inactive)	-95.3% (inactive)	76.4	0.0556	-1.11	1.67	-4.78% (inactive)	-0.452 (inactive)	1.5e-05 (inactive)	0.00475 (inactive)	inactive	22.6% (inactive)
CC1(C)Cc2c(C#N)c(N3CCN(C(=O)c4ccco4)CC3)nc(-c3ccco3)c2CS1	639	-0.1% (inactive)	-82.6% (inactive)	138	-1.4	-0.121	-2.48	-4.27% (inactive)	-0.464 (inactive)	-6.6e-05 (inactive)	0.00584 (inactive)	inactive	3.99% (inactive)
CC(C)Sc1nnc2n(CCc3ccccc3)c(=O)c3c4c(sc3n12)COC(C)(C)C4	532	-8% (inactive)	-61.3% (inactive)	139	0.633	-0.0361	-0.58	7.93% (inactive)	-0.435 (inactive)	-2.4e-05 (inactive)	0.00702 (inactive)	inactive	19% (inactive)
CCc1[nH]c(=O)c(C#N)c2c1CSC(C)(C)C2	678	-9.4% (inactive)	-211% (inactive)	166	0.402	0.0532	-0.896	-6.06% (inactive)	-0.471 (inactive)	-6.8e-05 (inactive)	0.00604 (inactive)	inactive	11.4% (inactive)
N#C/C(C(=O)N1CCCCC1)=C1\Nc2ccccc2S1	649	6.4% (inactive)	-0.9% (inactive)	117	-0.0253	-0.323	-0.359	1.63% (inactive)	-0.457 (inactive)	-6.2e-05 (inactive)	0.00412 (inactive)	inactive	15.7% (inactive)
Cc1ccc(S(=O)(=O)/C(C#N)=C/c2c(N3CCN(C)CC3)nc3ccccn3c2=O)cc1	484	6.4% (inactive)	-211% (inactive)	173	0.277	-0.883	0.543	1.04% (inactive)	-0.454 (inactive)	-5.5e-05 (inactive)	0.0048 (inactive)	inactive	-9.76% (inactive)
Cc1cc(/C=N/n2cnnc2)c(C)n1-c1ccc2c(c1)OCO2	374	0.6% (inactive)	-13.7% (inactive)	97.4	-1.04	0.298	0.807	14% (inactive)	-0.569 (inactive)	-6.1e-05 (inactive)	0.00571 (inactive)	inactive	-15.4% (inactive)
Cc1cc(C)n(-c2c(F)c(F)c(CN3CCCCC3)c(F)c2F)n1	557	6.8% (inactive)	29.4% (inactive)	107	-0.661	0.711	-1.05	17.8% (inactive)	-0.349 (inactive)	1.9e-06 (inactive)	0.00483 (inactive)	inactive	26% (inactive)
Cc1cc2nncn2c(Cc2ccccc2)n1	407	-7.4% (inactive)	-152% (inactive)	183	-1.1	0.267	0.816	-6.59% (inactive)	-0.428 (inactive)	-0.000108 (inactive)	0.00485 (inactive)	inactive	-3.56% (inactive)
Cn1c(=O)c2c(nc(NCc3ccco3)n2CCc2ccccc2)n(C)c1=O	605	6% (inactive)	-74.4% (inactive)	121	-0.322	-0.952	1.19	1.98% (inactive)	-0.524 (inactive)	-6e-05 (inactive)	0.00721 (inactive)	inactive	33.1% (inactive)
Cc1cccc(-c2nc(C#N)c(NC3CCCCC3)o2)c1	373	-5.1% (inactive)	-71.9% (inactive)	134	1.1	-0.201	-0.602	9.82% (inactive)	-0.492 (inactive)	-0.000119 (inactive)	0.00501 (inactive)	inactive	-0.036% (inactive)
N/C(=N\S(=O)(=O)c1ccc(Cl)s1)c1ccccc1	671	-8.3% (inactive)	-77.1% (inactive)	150	1.62	-1.89	-1.41	7.83% (inactive)	-0.473 (inactive)	-4.6e-05 (inactive)	0.00465 (inactive)	inactive	19.3% (inactive)
CC(O)CNc1nc2c(c(=O)n(C)c(=O)n2C)n1Cc1cccc(C(F)(F)F)c1 (stereo unspecified)	679	-9.1% (inactive)	-182% (inactive)	176	0.999	-1.51	-1.36	11.9% (inactive)	-0.511 (inactive)	-5e-05 (inactive)	0.00932 (inactive)	inactive	4.09% (inactive)
CCCCSc1nnc(-c2ccc(NC(C)=O)cc2)n1C	622	-5.3% (inactive)	21.1% (inactive)	166	-0.239	0.0535	0.233	-13.3% (inactive)	-0.461 (inactive)	-3e-05 (inactive)	0.00598 (inactive)	inactive	-9.33% (inactive)
Cc1cc2ccccc2cc(C)c1=O	388	-6.2% (inactive)	-120% (inactive)	168	1.48	0.00969	-1.01	-0.584% (inactive)	-0.453 (inactive)	-9e-05 (inactive)	0.00444 (inactive)	inactive	-12% (inactive)
COc1ccc(C2C=C(c3ccc(C)cc3)Nc3ncnn32)cc1 (stereo unspecified)	538	0.8% (inactive)	22.6% (inactive)	156	-1.85	1.16	0.377	-3.97% (inactive)	-0.0165 (inactive)	-1.6e-05 (inactive)	0.00462 (inactive)	inactive	2.98% (inactive)
CCCCCOc1ccccc1C(=O)NCCCC(=O)O	352	-4.8% (inactive)	-57.4% (inactive)	116	0.366	-0.837	0.123	19.4% (inactive)	-0.463 (inactive)	-0.000126 (inactive)	0.00541 (inactive)	inactive	32.4% (inactive)
Nc1c2c(nc3ccccc13)N(c1ccccc1)CC2	585	0.4% (inactive)	60.7% (active)	92.9	0.356	-0.531	-0.713	-2.09% (inactive)	-0.0969 (active)	-1.3e-05 (inactive)	0.00425 (inactive)	inactive; toxic	15.7% (inactive)
O=c1cc(O)nc2n1CCCS2	698	0.1% (inactive)	56.2% (inactive)	144	1.6	0.755	0.757	-9.53% (inactive)	-0.418 (inactive)	-5.5e-05 (inactive)	0.00444 (inactive)	inactive	0.661% (inactive)
